Measured values: ChEMBL document CHEMBL1151442, “Genetic and phenotypic identification of fusidic acid-resistant mutants with the small-colony-variant phenotype in Staphylococcus aureus” (2007)
≈ marks a conversion by molar mass, not a printed value.

How the values were obtained:
Type in all cases: functional
Staphylococcus aureus [1] = assay: Antibacterial activity against fusidic acid-resistant Staphylococcus aureus AH206 harboring Arg464Ser mutation in fusA gene after 18 to 24 hrs by Etest strip assay
Procedure, shortened: (§1)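 Mutants of lab strain 8325-4 were selected on LA with FA 2 μg/ml for 48 h at 37°C and purified on selective medium. For the MIC, one colony was suspended in 0.9% NaCl to 0.5 McFarland and swabbed onto Mueller-Hinton agar. An Etest strip was applied and plates were incubated at 37°C for 18–24 h until the lawn was evident.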

Staphylococcus aureus [2] = assay: Antibacterial activity against kanamycin-resistant Staphylococcus aureus AH374 (SCV-46) harboring -5 frameshift mutation at nucleotide 236-240 in rplF gene after 18 to 24 hrs by Etest strip assay
Procedure, shortened: (§2)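 SCVs of a Rifr 8325-4 derivative were selected on LA with KAN at 8, 16 or 24 μg/ml for 48 h at 37°C. They were purified at the same KAN level and screened on LA plus FA 1 μg/ml.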

Staphylococcus aureus [3] = assay: Antibacterial activity against kanamycin-resistant and fusidic acid-susceptible Staphylococcus aureus AH296 harboring Gly664Ala mutation in fusA gene after 18 to 24 hrs by Etest strip assay
Procedure, shortened: (§3)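 Etest MIC: a single colony was suspended in 0.9% NaCl to 0.5 McFarland and swabbed over Mueller-Hinton agar. The strip was applied and plates were incubated at 37°C for 18 to 24 h until an SCV lawn grew.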

Staphylococcus aureus [4] = assay: Antibacterial activity against kanamycin-resistant and fusidic acid-susceptible Staphylococcus aureus AH294 harboring Gly628Val mutation in fusA gene after 18 to 24 hrs by Etest strip assay; procedure, shortened: as §3
Staphylococcus aureus [5] = assay: Antibacterial activity against kanamycin-resistant Staphylococcus aureus AH369 (SCV-41) harboring Gln115Leu mutation in fusA gene after 18 to 24 hrs by Etest strip assay; procedure, shortened: as §2
Staphylococcus aureus [6] = assay: Antibacterial activity against fusidic acid-resistant Staphylococcus aureus AH201 harboring Gly452Cys mutation in fusA after 18 to 24 hrs by Etest strip assay; procedure, shortened: as §1
Staphylococcus aureus [7] = assay: Antibacterial activity against fusidic acid-resistant Staphylococcus aureus AH190 harboring Arg464His mutation in fusA gene after 18 to 24 hrs by Etest strip assay; procedure, shortened: as §1
Staphylococcus aureus [8] = assay: Antibacterial activity against kanamycin-resistant Staphylococcus aureus AH386 (SCV-58) harboring -1 frameshift mutation at nucleotide 90 in rplF gene after 18 to 24 hrs by Etest strip assay; procedure, shortened: as §2
Staphylococcus aureus [9] = assay: Antibacterial activity against kanamycin-resistant and fusidic acid-susceptible Staphylococcus aureus AH287 harboring Ala655Glu mutation in fusA gene after 18 to 24 hrs by Etest strip assay; procedure, shortened: as §3
Staphylococcus aureus [10] = assay: Antibacterial activity against kanamycin-resistant Staphylococcus aureus AH377 (SCV-49) harboring +1 frameshift mutation at nucleotide 23 in rplF gene after 18 to 24 hrs by Etest strip assay; procedure, shortened: as §2
Staphylococcus aureus [11] = assay: Antibacterial activity against kanamycin-resistant Staphylococcus aureus AH339 (SCV-11) harboring -1 frameshift mutation at nucleotide 144 in rplF gene after 18 to 24 hrs by Etest strip assay; procedure, shortened: as §2
Staphylococcus aureus [12] = assay: Antibacterial activity against kanamycin-resistant Staphylococcus aureus AH338 (SCV-10) harboring Arg464Cys mutation in fusA gene after 18 to 24 hrs by Etest strip assay; procedure, shortened: as §2
Staphylococcus aureus [13] = assay: Ratio of MIC for kanamycin-resistant Staphylococcus aureus harboring mutations in FusE gene to MIC for wild type kanamycin-susceptible Staphylococcus aureus AH001
Staphylococcus aureus [14] = assay: Antibacterial activity against kanamycin-resistant Staphylococcus aureus AH332 (SCV-4) harboring Ala655Glu mutation in fusA gene after 18 to 24 hrs by Etest strip assay; procedure, shortened: as §2
Staphylococcus aureus [15] = assay: Antibacterial activity against kanamycin-resistant Staphylococcus aureus AH364 (SCV-36) harboring Asp434Asn mutation in fusA gene after 18 to 24 hrs by Etest strip assay; procedure, shortened: as §2
Staphylococcus aureus [16] = assay: Antibacterial activity against fusidic acid-susceptible wild type Staphylococcus aureus 8325-4 after 18 to 24 hrs by Etest strip assay
Procedure, shortened: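 The inoculum was a single colony suspended in 0.9% NaCl to 0.5 McFarland and swabbed over a Mueller-Hinton agar plate. An Etest gradient strip was then applied, and the plate was incubated at 37°C for 18 to 24 h until lawn growth was evident. MIC was read from the strip following the manufacturer's instructions.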

Staphylococcus aureus [17] = assay: Antibacterial activity against fusidic acid-resistant Staphylococcus aureus AH194 harboring Pro404Leu mutation in fusA gene after 18 to 24 hrs by Etest strip assay; procedure, shortened: as §1
Staphylococcus aureus [18] = assay: Antibacterial activity against kanamycin-resistant Staphylococcus aureus AH390 (SCV-62) harboring +1 frameshift mutation at nucleotide 84 in rplF gene after 18 to 24 hrs by Etest strip assay; procedure, shortened: as §2
Staphylococcus aureus [19] = assay: Antibacterial activity against kanamycin-resistant and fusidic acid-susceptible Staphylococcus aureus AH421 harboring Pro404Arg mutation in fusA gene after 18 to 24 hrs by Etest strip assay; procedure, shortened: as §3
Staphylococcus aureus [20] = assay: Antibacterial activity against kanamycin-resistant Staphylococcus aureus AH348 (SCV-20) harboring TGA stop codon at nucleotide 244 in rplF gene after 18 to 24 hrs by Etest strip assay; procedure, shortened: as §2
Staphylococcus aureus [21] = assay: Antibacterial activity against kanamycin-resistant Staphylococcus aureus AH378 (SCV-50) harboring -1 frameshift mutation at nucleotide 221 in rplF gene after 18 to 24 hrs by Etest strip assay; procedure, shortened: as §2
Staphylococcus aureus [22] = assay: Antibacterial activity against fusidic acid-resistant Staphylococcus aureus AH199 harboring TAA stop codon at nucleotide 241 in rplF gene after 18 to 24 hrs by Etest strip assay; procedure, shortened: as §1
Staphylococcus aureus [23] = assay: Antibacterial activity against fusidic acid-resistant Staphylococcus aureus AH188 harboring Gly664Ser mutation in fusA gene after 18 to 24 hrs by Etest strip assay; procedure, shortened: as §1
Staphylococcus aureus [24] = assay: Antibacterial activity against fusidic acid-resistant Staphylococcus aureus AH198 harboring Gly452Ser mutation in fusA gene after 18 to 24 hrs by Etest strip assay; procedure, shortened: as §1
Staphylococcus aureus [25] = assay: Antibacterial activity against kanamycin-resistant Staphylococcus aureus AH337 (SCV-9) harboring -1 frameshift mutation at nucleotide 220 in rplF gene after 18 to 24 hrs by Etest strip assay; procedure, shortened: as §2
Staphylococcus aureus [26] = assay: Antibacterial activity against kanamycin-resistant Staphylococcus aureus AH329 (SCV-1) harboring Arg659Cys mutation in fusA gene after 18 to 24 hrs by Etest strip assay; procedure, shortened: as §2
Staphylococcus aureus [27] = assay: Antibacterial activity against kanamycin-resistant and fusidic acid-susceptible wild type Staphylococcus aureus 8325-4 […] after 18 to 24 hrs by Etest strip assay; procedure, shortened: as §3
Staphylococcus aureus [28] = assay: Antibacterial activity against kanamycin-resistant and fusidic acid-susceptible Staphylococcus aureus AH292 harboring Gly664Val mutation in fusA gene after 18 to 24 hrs by Etest strip assay; procedure, shortened: as §3
Staphylococcus aureus [29] = assay: Antibacterial activity against kanamycin-resistant Staphylococcus aureus AH383 (SCV-55) harboring TAA stop codon at nucleotide 139 in rplF gene after 18 to 24 hrs by Etest strip assay; procedure, shortened: as §2
Staphylococcus aureus [30] = assay: Antibacterial activity against kanamycin-resistant Staphylococcus aureus AH357 (SCV-29) harboring TAA stop codon at nucleotide 301 in rplF gene after 18 to 24 hrs by Etest strip assay; procedure, shortened: as §2
Staphylococcus aureus [31] = assay: Antibacterial activity against kanamycin-resistant and fusidic acid-susceptible Staphylococcus aureus AH416 harboring deletion of nucleotide 395-398 in rplF gene after 18 to 24 hrs by Etest strip assay; procedure, shortened: as §3

Structure (SMILES) | MIC (Staphylococcus aureus [1]) [µg/mL] | MIC (Staphylococcus aureus [2]) [µg/mL] | MIC (Staphylococcus aureus [3]) [µg/mL] | MIC (Staphylococcus aureus [4]) [µg/mL] | MIC (Staphylococcus aureus [5]) [µg/mL] | MIC (Staphylococcus aureus [6]) [µg/mL] | MIC (Staphylococcus aureus [7]) [µg/mL] | MIC (Staphylococcus aureus [8]) [µg/mL] | MIC (Staphylococcus aureus [9]) [µg/mL] | MIC (Staphylococcus aureus [10]) [µg/mL] | MIC (Staphylococcus aureus [11]) [µg/mL] | MIC (Staphylococcus aureus [12]) [µg/mL] | fold change (FC) (Staphylococcus aureus [13]) | MIC (Staphylococcus aureus [14]) [µg/mL] | MIC (Staphylococcus aureus [15]) [µg/mL] | MIC (Staphylococcus aureus [16]) [µg/mL] | MIC (Staphylococcus aureus [17]) [µg/mL] | MIC (Staphylococcus aureus [18]) [µg/mL] | MIC (Staphylococcus aureus [19]) [µg/mL] | MIC (Staphylococcus aureus [20]) [µg/mL] | also measured
CC(=O)O[C@H]1C[C@@]2(C)[C@@H](C[C@@H](O)[C@H]3[C@@]4(C)CC[C@@H](O)[C@@H](C)[C@@H]4CC[C@@]32C)/C1=C(\CCC=C(C)C)C(=O)O [FUSIDIC ACID] | 6 (≈ 11.6 µM) | 8 | 3 (≈ 5.81 µM) | 2 (≈ 3.87 µM) | 48 (≈ 92.9 µM) | 12 (≈ 23.2 µM) | 6 (≈ 11.6 µM) | 24 | 12 (≈ 23.2 µM) | 4 | 6 | 2 (≈ 3.87 µM) | 32 | 12 (≈ 23.2 µM) | 256 (≈ 495 µM) | 0.125 (≈ 0.242 µM) | 4 (≈ 7.74 µM) | 16 | 3 (≈ 5.81 µM) | 8 (≈ 15.5 µM) | MIC (Staphylococcus aureus [21]): 8 µg/mL; MIC (Staphylococcus aureus [22]): 4 µg/mL (≈ 7.74 µM); MIC (Staphylococcus aureus [23]): 4 µg/mL (≈ 7.74 µM); MIC (Staphylococcus aureus [24]): 32 µg/mL (≈ 61.9 µM); MIC (Staphylococcus aureus [25]): 12 µg/mL; MIC (Staphylococcus aureus [26]): 12 µg/mL (≈ 23.2 µM); MIC (Staphylococcus aureus [27]): 0.047 µg/mL (≈ 0.091 µM); MIC (Staphylococcus aureus [28]): 6 µg/mL (≈ 11.6 µM); MIC (Staphylococcus aureus [29]): 16 µg/mL (≈ 31 µM); MIC (Staphylococcus aureus [30]): 12 µg/mL (≈ 23.2 µM); MIC (Staphylococcus aureus [31]): 48 µg/mL (≈ 92.9 µM)
NC[C@H]1O[C@H](O[C@H]2[C@H](O)[C@@H](O[C@H]3O[C@H](CO)[C@@H](O)[C@H](N)[C@H]3O)[C@H](N)C[C@@H]2N)[C@H](O)[C@@H](O)[C@@H]1O [KANAMYCIN] | 6 (≈ 12.4 µM) | 32 | 16 (≈ 33 µM) | 16 (≈ 33 µM) | 6 (≈ 12.4 µM) | 6 (≈ 12.4 µM) | 4 (≈ 8.26 µM) | 256 | 16 (≈ 33 µM) | 6 | 64 | 48 (≈ 99.1 µM) | 3 | 12 (≈ 24.8 µM) | 8 (≈ 16.5 µM) | 1.5 (≈ 3.1 µM) | 2 (≈ 4.13 µM) | 256 | 8 (≈ 16.5 µM) | 8 (≈ 16.5 µM) | MIC (Staphylococcus aureus [21]): 16 µg/mL; MIC (Staphylococcus aureus [22]): 8 µg/mL (≈ 16.5 µM); MIC (Staphylococcus aureus [23]): 24 µg/mL (≈ 49.5 µM); MIC (Staphylococcus aureus [24]): 4 µg/mL (≈ 8.26 µM); MIC (Staphylococcus aureus [25]): 96 µg/mL; MIC (Staphylococcus aureus [26]): 12 µg/mL (≈ 24.8 µM); MIC (Staphylococcus aureus [27]): 2 µg/mL (≈ 4.13 µM); MIC (Staphylococcus aureus [28]): 32 µg/mL (≈ 66 µM); MIC (Staphylococcus aureus [29]): 96 µg/mL (≈ 198 µM); MIC (Staphylococcus aureus [30]): 96 µg/mL (≈ 198 µM); MIC (Staphylococcus aureus [31]): 256 µg/mL (≈ 528 µM)
CN[C@@H]1[C@H](O[C@H]2[C@H](O[C@H]3[C@H](O)[C@@H](O)[C@H](N=C(N)N)[C@@H](O)[C@@H]3N=C(N)N)O[C@@H](C)[C@]2(O)C=O)O[C@@H](CO)[C@H](O)[C@H]1O [STREPTOMYCIN] | 8 (≈ 13.8 µM) | 96 | 8 (≈ 13.8 µM) | 8 (≈ 13.8 µM) | 12 (≈ 20.6 µM) | 8 (≈ 13.8 µM) | 8 (≈ 13.8 µM) | 96 | 48 (≈ 82.5 µM) | 24 | 128 | 24 (≈ 41.3 µM) | 3 | 12 (≈ 20.6 µM) | 24 (≈ 41.3 µM) | 3 (≈ 5.16 µM) | 8 (≈ 13.8 µM) | 64 | 12 (≈ 20.6 µM) | 16 (≈ 27.5 µM) | MIC (Staphylococcus aureus [21]): 256 µg/mL; MIC (Staphylococcus aureus [22]): 16 µg/mL (≈ 27.5 µM); MIC (Staphylococcus aureus [23]): 16 µg/mL (≈ 27.5 µM); MIC (Staphylococcus aureus [24]): 6 µg/mL (≈ 10.3 µM); MIC (Staphylococcus aureus [25]): 256 µg/mL; MIC (Staphylococcus aureus [26]): 24 µg/mL (≈ 41.3 µM); MIC (Staphylococcus aureus [27]): 6 µg/mL (≈ 10.3 µM); MIC (Staphylococcus aureus [28]): 16 µg/mL (≈ 27.5 µM); MIC (Staphylococcus aureus [29]): 192 µg/mL (≈ 330 µM); MIC (Staphylococcus aureus [30]): 256 µg/mL (≈ 440 µM); MIC (Staphylococcus aureus [31]): 256 µg/mL (≈ 440 µM)
